In the array DNA melting data of Ke et al. (doi:10.1101/2024.01.08.574731):

How the values were obtained:
[1] = folding enthalpy; higher = less favourable; fluorescence melt of hairpins on a sequencing array, two-state fit; conditions: sodium 0.088 M
Procedure, shortened: (§1)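 Melting temperature and folding enthalpy were obtained by bootstrapped two-state fitting. Fits used Cy3 fluorescence of library hairpins with annealed Cy3 and quencher oligos on a sequenced MiSeq flow cell, imaged in 50 mM Na-HEPES pH 8.0, 25 mM NaCl in 2.5 °C steps up to 60 °C and normalised to pre-quench Cy3 and control constructs. Four replicates were combined by inverse-variance weighting, and fitted temperatures were raised by 9.35 °C to match UV melts.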

[2] = melting temperature; fluorescence melt of hairpins on a sequencing array, two-state fit, raised by 9.35 °C to match UV melts; conditions: sodium 0.088 M
Procedure, shortened: as §1

Sequence: GGCCGCGAAAGCGGAGCC ((((((....)))..)))
- folding enthalpy [1]: -13.4 kcal/mol
- Tm [2]: 53.9 °C

Sequence: GGCCGCGAAAGCGTTGCC ((((((....)))..)))
- folding enthalpy [1]: -16.8 kcal/mol
- Tm [2]: 56 °C

Sequence: GGCCGCGGAAACGCGACC ((.((((....)))).))
- folding enthalpy [1]: -19.7 kcal/mol
- Tm [2]: 63.3 °C

Sequence: GGCCGGACGAAAGTCGCC (((..(((....))))))
- folding enthalpy [1]: -21.5 kcal/mol
- Tm [2]: 50 °C

Sequence: GGCCGGGGAAACCCGGTC (.(((((....))))).)
- folding enthalpy [1]: -24.6 kcal/mol
- Tm [2]: 67.9 °C

Sequence: GGCCGTCGAAAGACGCC (((.(((....))))))
- folding enthalpy [1]: -17.2 kcal/mol
- Tm [2]: 62.8 °C

Sequence: GGCCGTGGAAACATGGCC ((((.((....)).))))
- folding enthalpy [1]: -44.6 kcal/mol
- Tm [2]: 61.8 °C

Sequence: GGCCGTGGAAACGCGGTC (.(((.(....).))).)
- folding enthalpy [1]: -30.3 kcal/mol
- Tm [2]: 52.5 °C

Sequence: GGCCGTGGAAACGTGGCC ((((..(....)..))))
- folding enthalpy [1]: -39.9 kcal/mol
- Tm [2]: 55.5 °C

Sequence: GGCCGTTCGAAAGAAGCC (((..(((....))))))
- folding enthalpy [1]: -13.8 kcal/mol
- Tm [2]: 27.6 °C

Sequence: GGCCTAGCGAAAGCTGCC (((..(((....))))))
- folding enthalpy [1]: -20.4 kcal/mol
- Tm [2]: 47.1 °C

Sequence: GGCCTCCGAAAGGACGCC (((.(((....))).)))
- folding enthalpy [1]: -37.2 kcal/mol
- Tm [2]: 53.6 °C

Sequence: GGCCTCGAAAGAGAAGCC ((((((....)))..)))
- folding enthalpy [1]: -26 kcal/mol
- Tm [2]: 47.9 °C

Sequence: GGCCTCGAAAGAGCGCC ((((((....))).)))
- folding enthalpy [1]: -21.8 kcal/mol
- Tm [2]: 56.7 °C

Sequence: GGCCTCGAAAGAGCGGCC ((((((....)))..)))
- folding enthalpy [1]: -29.1 kcal/mol
- Tm [2]: 51.8 °C

Sequence: GGCCTCGAAAGAGCTGCC ((((((....)))..)))
- folding enthalpy [1]: -24 kcal/mol
- Tm [2]: 45 °C

Sequence: GGCCTCGAAAGAGGTGCC ((((((....)))..)))
- folding enthalpy [1]: -13.2 kcal/mol
- Tm [2]: 47.6 °C

Sequence: GGCCTCGAAAGAGTGCC ((((((....))).)))
- folding enthalpy [1]: -37.7 kcal/mol
- Tm [2]: 58.2 °C

Sequence: GGCCTCGGAAACGAGACC ((.((((....)))).))
- folding enthalpy [1]: -31.3 kcal/mol
- Tm [2]: 52.2 °C

Sequence: GGCCTGCGAAAGCAAGCC (((.(((....))).)))
- folding enthalpy [1]: -30.1 kcal/mol
- Tm [2]: 58.5 °C

Sequence: GGCCTGGGAAACCAAGCC (((.(((....))).)))
- folding enthalpy [1]: -30.1 kcal/mol
- Tm [2]: 45.4 °C

Sequence: GGCCTGTCGAAAGACGCC (((..(((....))))))
- folding enthalpy [1]: -18.8 kcal/mol
- Tm [2]: 45.2 °C

Sequence: GGCCTTCGAAAGAAAGCC (((.(((....))).)))
- folding enthalpy [1]: -31 kcal/mol
- Tm [2]: 45.7 °C

Sequence: GGCCTTCGAAAGAATGCC (((.(((....))).)))
- folding enthalpy [1]: -33.1 kcal/mol
- Tm [2]: 48.3 °C

Sequence: GGCCTTGAAAAAGGCC ((((((....))))))
- folding enthalpy [1]: -39.9 kcal/mol
- Tm [2]: 68.4 °C

Sequence: GGCCTTGGAAACAGGGCC ((((.((....)).))))
- folding enthalpy [1]: -46 kcal/mol
- Tm [2]: 57.1 °C

Sequence: GGCCTTGGAAACGAGGCC (((((.(....).)))))
- folding enthalpy [1]: -50.7 kcal/mol
- Tm [2]: 59.4 °C

Sequence: GGCGAAACGAAAGTTGCC (((..(((....))))))
- folding enthalpy [1]: -25.5 kcal/mol
- Tm [2]: 49.5 °C

Sequence: GGCGACGAAAGTCCCGCC ((((((....)))..)))
- folding enthalpy [1]: -19.5 kcal/mol
- Tm [2]: 54.8 °C

Sequence: GGCGACGAAAGTCTGGCC ((((((....)))..)))
- folding enthalpy [1]: -23.3 kcal/mol
- Tm [2]: 53.7 °C

Sequence: GGCGACGAAAGTCTTGCC ((((((....)))..)))
- folding enthalpy [1]: -19.3 kcal/mol
- Tm [2]: 48.9 °C

Sequence: GGCGACGGAAACGTCGTC (.(((((....))))).)
- folding enthalpy [1]: -26.5 kcal/mol
- Tm [2]: 67.9 °C

Sequence: GGCGAGCGAAAGCTGGCC (((.(((....))).)))
- folding enthalpy [1]: -34.6 kcal/mol
- Tm [2]: 68 °C

Sequence: GGCGATACGAAAGTAGCC (((..(((....))))))
- folding enthalpy [1]: -23.3 kcal/mol
- Tm [2]: 49.5 °C

Sequence: GGCGATCGAAAGATGCC (((.(((....))))))
- folding enthalpy [1]: -37.8 kcal/mol
- Tm [2]: 55 °C

Sequence: GGCGATGGAAACATCGTC (.(((((....))))).)
- folding enthalpy [1]: -45.8 kcal/mol
- Tm [2]: 56.5 °C

Sequence: GGCGCAGCGAAAGCTGCC (((..(((....))))))
- folding enthalpy [1]: -6.91 kcal/mol
- Tm [2]: 52.6 °C

Sequence: GGCGCAGGAAACCGCACC ((.((.(....).)).))
- folding enthalpy [1]: -27.5 kcal/mol
- Tm [2]: 39 °C

Sequence: GGCGCCCCGAAAGGGGCC (((..(((....))))))
- folding enthalpy [1]: -7.09 kcal/mol
- Tm [2]: 58.6 °C

Sequence: GGCGCCGAAAGGCAAGCC ((((((....)))..)))
- folding enthalpy [1]: -21.7 kcal/mol
- Tm [2]: 63.8 °C

Sequence: GGCGCCGAAAGGCCGGCC ((((((....)))..)))
- folding enthalpy [1]: -17.2 kcal/mol
- Tm [2]: 58.7 °C

Sequence: GGCGCCGAAAGGCGGGCC ((((((....)))..)))
- folding enthalpy [1]: -9.79 kcal/mol
- Tm [2]: 60.4 °C

Sequence: GGCGCGGGAAACCGCACC ((.((((....)))).))
- folding enthalpy [1]: -22.4 kcal/mol
- Tm [2]: 61.7 °C

Sequence: GGCGCTCGAAAGAGGCC (((.(((....))))))
- folding enthalpy [1]: -40.1 kcal/mol
- Tm [2]: 57.5 °C

Sequence: GGCGCTGGAAACGGTGCC (((.(.(....).).)))
- folding enthalpy [1]: -31.2 kcal/mol
- Tm [2]: 52.7 °C

Sequence: GGCGGATCGAAAGATGCC (((..(((....))))))
- folding enthalpy [1]: -22.7 kcal/mol
- Tm [2]: 46.1 °C

Sequence: GGCGGCGAAAGCCAAGCC ((((((....)))..)))
- folding enthalpy [1]: -25.5 kcal/mol
- Tm [2]: 63.9 °C

Sequence: GGCGGCGAAAGCCTGGCC ((((((....)))..)))
- folding enthalpy [1]: -19.9 kcal/mol
- Tm [2]: 61.8 °C

Sequence: GGCGGCGGAAACACCGCC (((((.(....).)))))
- folding enthalpy [1]: -21.9 kcal/mol
- Tm [2]: 65.2 °C

Sequence: GGCGGTCGAAAGACAGCC (((.(((....))).)))
- folding enthalpy [1]: -35 kcal/mol
- Tm [2]: 67.7 °C

Sequence: GGCGGTGGAAACACCACC ((.((((....)))).))
- folding enthalpy [1]: -27.5 kcal/mol
- Tm [2]: 53 °C

Sequence: GGCGGTTCGAAAGAAGCC (((..(((....))))))
- folding enthalpy [1]: -16.6 kcal/mol
- Tm [2]: 41 °C

Sequence: GGCGTACGAAAGTAAGCC (((.(((....))).)))
- folding enthalpy [1]: -35.1 kcal/mol
- Tm [2]: 59.3 °C

Sequence: GGCGTAGAAATACGCC ((((((....))))))
- folding enthalpy [1]: -37.5 kcal/mol
- Tm [2]: 66.1 °C

Sequence: GGCGTAGGAAACTGTGCC (((..((....))..)))
- folding enthalpy [1]: -27 kcal/mol
- Tm [2]: 39.4 °C

Sequence: GGCGTCGAAAGACCGCC ((((((....))).)))
- folding enthalpy [1]: -34.5 kcal/mol
- Tm [2]: 60.5 °C

Sequence: GGCGTCGAAAGACGGGCC ((((((....)))..)))
- folding enthalpy [1]: -12.7 kcal/mol
- Tm [2]: 52 °C

Sequence: GGCGTCGGAAACGACACC ((.((((....)))).))
- folding enthalpy [1]: -30.1 kcal/mol
- Tm [2]: 53.9 °C

Sequence: GGCGTGGCGAAAGCCGCC (((..(((....))))))
- folding enthalpy [1]: -16.4 kcal/mol
- Tm [2]: 66.7 °C

Sequence: GGCGTGGGAAACCATGCC (((.(((....))).)))
- folding enthalpy [1]: -44.5 kcal/mol
- Tm [2]: 61.4 °C

Sequence: GGCGTGGGAAACCGCGTC (.((.((....)).)).)
- folding enthalpy [1]: -27.4 kcal/mol
- Tm [2]: 52.2 °C

Sequence: GGCGTGTCGAAAGACGCC (((..(((....))))))
- folding enthalpy [1]: -23.6 kcal/mol
- Tm [2]: 58.7 °C

Sequence: GGCGTTCGAAAGAAAGCC (((.(((....))).)))
- folding enthalpy [1]: -34.1 kcal/mol
- Tm [2]: 56.8 °C

Sequence: GGCTAAGGAAACTTAGTC (.(((((....))))).)
- folding enthalpy [1]: -36.7 kcal/mol
- Tm [2]: 42.4 °C

Sequence: GGCTACCGAAAGGTTGCC (((.(((....))).)))
- folding enthalpy [1]: -35.5 kcal/mol
- Tm [2]: 63 °C

Sequence: GGCTACGAAAGTACCGCC ((((((....)))..)))
- folding enthalpy [1]: -23.1 kcal/mol
- Tm [2]: 48.4 °C

Sequence: GGCTACGAAAGTACGGCC ((((((....)))..)))
- folding enthalpy [1]: -23.9 kcal/mol
- Tm [2]: 46.5 °C

Sequence: GGCTACGAAAGTAGCGCC ((((((....)))..)))
- folding enthalpy [1]: -9.93 kcal/mol
- Tm [2]: 55.7 °C
